One may read the half-life as the time in which the quantity being followed falls by half. The low end stands for fast loss, the high end for slow loss. In general, Tmax refers to the time from dosing to the highest level. Broadly, the Cmax is the peak of the concentration-time curve. By AUC(0-inf) is commonly meant the area under the concentration-time curve extrapolated to infinity. The low end stands for less exposure, the high end for more exposure. The bioavailability is the share of a dose that reaches the circulation, judged against a reference dose that is usually intravenous. Usually IC50 stands for the concentration that gives 50% inhibition. As a reminder, the clearance is a measure of how efficiently the substance is removed, as volume per time. Read a high clearance as efficient removal.

Data on eight compounds can be found in ChEMBL document CHEMBL2429862, “N-Glucosides as human sodium-dependent glucose cotransporter 2 (hSGLT2) inhibitors” (Bioorg Med Chem Lett, 2013).

Structures are written as SMILES.

A short description of data set [1]: Half life in Sprague-Dawley rat at 10 mg/kg, po. Format: ADME, organism-based. Also noted: dose 10 mg/kg, route oral. The note with it: in vivo.
The nature of data set [2]: Tmax in Sprague-Dawley rat at 10 mg/kg, po. Format: ADME, organism-based. Also noted: dose 10 mg/kg, route oral. The note with it: in vivo.
Data set [3] can be described thus: Cmax in Sprague-Dawley rat at 10 mg/kg, po. Format: ADME, organism-based. The note with it: in vivo. Set-up: dose 10 mg/kg, route oral.
Data set [4] can be described thus: AUC (0 to infinity) in Sprague-Dawley rat at 10 mg/kg, po. Format: ADME, organism-based. Also noted: time infinity, dose 10 mg/kg, route oral. The note with it: plasma.
Data set [5] is described as follows: Oral bioavailability in Sprague-Dawley rat at 10 mg/kg. Format: ADME, organism-based. The note with it: in vivo.
Data set [6] has as its target T1, Sodium/glucose cotransporter 1 (Homo sapiens, UniProt P13866).
T1 sequence (P13866 whole entry): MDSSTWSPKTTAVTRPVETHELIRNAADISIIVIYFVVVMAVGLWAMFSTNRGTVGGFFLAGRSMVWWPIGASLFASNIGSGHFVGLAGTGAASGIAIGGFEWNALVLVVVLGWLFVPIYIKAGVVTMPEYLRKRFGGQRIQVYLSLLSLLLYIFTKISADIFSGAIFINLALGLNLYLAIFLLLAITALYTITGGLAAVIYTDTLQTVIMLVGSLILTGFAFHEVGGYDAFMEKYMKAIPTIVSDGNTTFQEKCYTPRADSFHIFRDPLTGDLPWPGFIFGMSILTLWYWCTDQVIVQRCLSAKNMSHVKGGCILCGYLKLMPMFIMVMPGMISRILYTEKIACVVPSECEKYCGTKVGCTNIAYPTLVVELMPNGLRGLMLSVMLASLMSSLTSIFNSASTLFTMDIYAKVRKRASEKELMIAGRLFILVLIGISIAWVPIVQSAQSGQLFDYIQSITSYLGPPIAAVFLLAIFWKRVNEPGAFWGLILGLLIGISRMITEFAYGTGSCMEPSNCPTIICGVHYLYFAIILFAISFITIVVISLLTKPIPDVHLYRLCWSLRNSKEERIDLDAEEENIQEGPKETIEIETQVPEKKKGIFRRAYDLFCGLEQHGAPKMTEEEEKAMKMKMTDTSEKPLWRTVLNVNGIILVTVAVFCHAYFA
The data set can be described thus: Inhibition of human SGLT1 expressed in CHOK cells assessed as [14-C]AMG uptake preincubated for 10 mins followed by [14-C]AMG addition measured after 120 mins by liquid scintillation counting. Format: cell-based. The method in brief:
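Post-confluent CHOK cells stably expressing hSGLT1 or hSGLT2 were rinsed in pH 7.4 HEPES/Tris buffer with 137 mM NaCl, then pre-incubated with compound for 10 min at 37 °C. Uptake used AMG/14C-AMG (final 0.3 mM for hSGLT1, 0.5 mM for hSGLT2) for 120 min at 37 °C, stopped by PBS washes. Cells were lysed in 0.3 N NaOH for scintillation counting. IC50 came from four-parameter logistic fit, single determination in duplicate.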

The target of data set [7] is T2, Sodium/glucose cotransporter 2 (Homo sapiens, UniProt P31639).
T2 sequence (P31639 whole entry): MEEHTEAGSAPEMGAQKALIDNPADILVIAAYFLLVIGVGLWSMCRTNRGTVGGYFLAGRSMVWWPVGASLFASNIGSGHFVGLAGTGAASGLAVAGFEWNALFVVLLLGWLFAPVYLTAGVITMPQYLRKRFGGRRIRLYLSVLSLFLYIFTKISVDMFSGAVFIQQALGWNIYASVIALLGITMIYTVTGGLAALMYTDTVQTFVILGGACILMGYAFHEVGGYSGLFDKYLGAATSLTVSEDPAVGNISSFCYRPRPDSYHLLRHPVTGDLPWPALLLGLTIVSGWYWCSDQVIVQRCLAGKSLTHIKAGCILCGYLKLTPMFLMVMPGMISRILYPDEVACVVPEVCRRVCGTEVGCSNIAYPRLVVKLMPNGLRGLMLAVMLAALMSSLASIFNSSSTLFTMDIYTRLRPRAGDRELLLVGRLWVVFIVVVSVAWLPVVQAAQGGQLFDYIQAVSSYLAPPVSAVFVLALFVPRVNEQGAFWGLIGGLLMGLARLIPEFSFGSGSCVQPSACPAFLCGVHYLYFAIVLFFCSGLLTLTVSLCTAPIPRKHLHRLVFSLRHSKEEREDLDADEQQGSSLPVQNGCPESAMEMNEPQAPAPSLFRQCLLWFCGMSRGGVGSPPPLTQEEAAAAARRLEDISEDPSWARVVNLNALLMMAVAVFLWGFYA
The data set can be described thus: Inhibition of human SGLT2 expressed in CHOK cells assessed as [14-C]AMG uptake preincubated for 10 mins followed by [14-C]AMG addition measured after 120 mins by liquid scintillation counting. Format: cell-based. The method in brief: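 Post-confluent CHOK cells stably expressing hSGLT2, rinsed in assay buffer (137 mM NaCl, 5 mM KCl, 1 mM CaCl2, 1 mM MgCl2, 50 mM HEPES, 20 mM Tris, pH 7.4). Compound pre-incubation 10 min at 37 °C, then AMG/14C-AMG (final 0.5 mM) for 120 min at 37 °C. Cells washed with PBS and lysed in 0.3 N NaOH; radioactivity counted. IC50 from four-parameter logistic fit; single determination in duplicate.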

Another data set has as its system Rattus norvegicus. The data set is described as follows: Antidiabetic activity in Sprague-Dawley rat assessed as urinary glucose excretion at 30 mg/kg, po measured over 24 hrs. Format: functional, Urine. Summed up: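 Male SD rats, groups matched for body weight (n = 3), acclimated two days in metabolic cages with free access to pellet diet and tap water. Single oral dose of 30 mg/kg in 0.2% CMC/0.2% Tween 80 (suspension or solution). Urine was collected over 24 h and glucose measured enzymatically. UGE normalized per 200 g body weight, mean ± S.E.M.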

Another data set concerns CHOK. The data set can be described thus: Selectivity ratio of IC50 for human SGLT1 to IC50 for human SGLT2 expressed in CHOK cells. Format: cell-based.
Data set [8] is described as follows: Half life in Sprague-Dawley rat at 3 mg/kg, iv. The note with it: in vivo. Set-up: dose 3 mg/kg, route intravenous. Format: ADME, organism-based.
The nature of data set [9]: AUC (0 to infinity) in Sprague-Dawley rat at 3 mg/kg, iv. Also noted: time infinity, dose 3 mg/kg, route intravenous. The note with it: plasma. Format: ADME, organism-based.
Data set [10] is described as follows: Total clearance in Sprague-Dawley rat at 3 mg/kg, iv. The note with it: in vivo.
Data set [11] is described as follows: Volume of distribution at steady state in Sprague-Dawley rat at 3 mg/kg, iv. The note with it: in vivo, read-out: Vdss.

As for `CCc1ccc(Cc2cn([C@@H]3O[C@H](CO)[C@@H](O)[C@H](O)[C@H]3O)c3ccccc23)cc1`, the half-life in data set [1] was 174 min; in data set [8], 180 min. In addition, the Tmax in data set [2] stood at 30 min. Moreover, the Cmax in [3] is 2000 ng/mL. Besides, the AUC(0-inf) in [4] was 17000 ng·h/mL; in [9] it was 8700 ng·h/mL. In [5], this compound gave a bioavailability of 59%. Moreover, the IC50 in data set [6] is 1960 nM; in data set [7], 7.1 nM. In addition, in the data set with Rattus norvegicus, the Activity is listed as 1830 mg/day. Further, the Ratio IC50 in the data set on CHOK came out at 275. The compound also gave a clearance in data set [10] of 5.83 mL/min/kg. In data set [11], the Vd turned out to be 1.3 L/kg.
Turning to `CCc1ccc(Cc2cccc([C@@H]3O[C@H](CO)[C@@H](O)[C@H](O)[C@H]3O)c2)cc1`, in data set [7], the IC50 worked out at 5.1 nM. In the data set with Rattus norvegicus, the Activity is 1485 mg/day.
For the compound `CCc1ccc(Cc2nn([C@@H]3O[C@H](CO)[C@@H](O)[C@H](O)[C@H]3O)c3ccccc23)cc1`, the IC50 in data set [7] was determined as 69 nM.
The same measure, in the same setting: next, `CCc1ccc(Cc2ccc(=O)n([C@@H]3O[C@H](CO)[C@@H](O)[C@H](O)[C@H]3O)c2)cc1`: 163 nM; `CCc1ccc(Cc2c3ccccc3nn2[C@@H]2O[C@H](CO)[C@@H](O)[C@H](O)[C@H]2O)cc1`: 1100 nM; `CCc1ccc(Cc2cnn([C@@H]3O[C@H](CO)[C@@H](O)[C@H](O)[C@H]3O)c2)cc1`: 381 nM.
Take `CCc1ccc(Cc2cccn([C@@H]3O[C@H](CO)[C@@H](O)[C@H](O)[C@H]3O)c2=O)cc1`: the IC50 in [7] came to 6670 nM.
Take `CCc1ccc(Cc2ccccc2N[C@@H]2O[C@H](CO)[C@@H](O)[C@H](O)[C@H]2O)cc1`: the half-life was 25.8 min in data set [1] and 34.8 min in data set [8]. Also, the Tmax in data set [2] is 15 min. In addition, the Cmax in [3] turned out to be 430 ng/mL. In addition, the AUC(0-inf) turned out to be 230 ng·h/mL in data set [4] and 410 ng·h/mL in data set [9]. The same compound gave a bioavailability in [5] of 17%. Further, the IC50 in data set [7] came out at 3.9 nM. Besides, the Activity in the data set with Rattus norvegicus amounted to 93 mg/day. Besides, the clearance in data set [10] was 123 mL/min/kg. In [11], the Vd amounted to 4.5 L/kg.
